Data published in ChEMBL document CHEMBL1153223, “One pot synthesis and SAR of some novel 3-substituted 5,6-diphenyl-1,2,4-triazines as antifungal agents” (2010).
In brackets after ≈: the same amount, converted by molar mass. Activity calls are given as the source filed them. The calls are words filed in the database; no cut-off is given here.

Assays:
Cryptococcus neoformans [1] = assay: Antifungal activity against Cryptococcus neoformans NCIM 576 up to 200 ug/mL by standard agar plate method; format: functional, organism-based
Summary of the method: (§1)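 Read-out was the minimum inhibitory concentration (MIC) on agar plates, with miconazole and fluconazole run as reference antifungal standards.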

Aspergillus flavus [2] = assay: Antifungal activity against Aspergillus flavus NCIM 539 by standard agar plate method; format: functional; summary of the method: as §1
Aspergillus niger [3] = assay: Antifungal activity against Aspergillus niger NCIM 1196 by standard agar plate method; format: functional; summary of the method: as §1
Candida albicans = assay: Antifungal activity against Candida albicans NCIM 347 by standard agar plate method; format: functional; summary of the method: as §1
Fusarium oxysporum [4] = assay: Antifungal activity against Fusarium oxysporum NCIM 1332 by standard agar plate method; format: functional; summary of the method: as §1
Cryptococcus neoformans [5] = assay: Antifungal activity against Cryptococcus neoformans NCIM 576 by standard agar plate method; format: functional; summary of the method: as §1
Aspergillus niger [6] = assay: Antifungal activity against Aspergillus niger NCIM 1196 up to 200 ug/mL by standard agar plate method; format: functional, organism-based; summary of the method: as §1
Fusarium oxysporum [7] = assay: Antifungal activity against Fusarium oxysporum NCIM 1332 up to 200 ug/mL by standard agar plate method; format: functional, organism-based; summary of the method: as §1
Aspergillus flavus [8] = assay: Antifungal activity against Aspergillus flavus NCIM 539 up to 200 ug/mL by standard agar plate method; format: functional, organism-based; summary of the method: as §1

| SMILES | MIC (Cryptococcus neoformans [1]) | MIC (Aspergillus flavus [2]) [µg/mL] | MIC (Aspergillus niger [3]) [µg/mL] | MIC (Candida albicans) [µg/mL] | MIC (Fusarium oxysporum [4]) [µg/mL] | MIC (Cryptococcus neoformans [5]) [µg/mL] | MIC (Aspergillus niger [6]) | MIC (Fusarium oxysporum [7]) | MIC (Aspergillus flavus [8]) |
| --- | --- | --- | --- | --- | --- | --- | --- | --- | --- |
| CC(=O)N1CCC(n2cc(-c3nnc(-c4ccccc4)c(-c4ccccc4)n3)nn2)CC1 | inactive | 20 (≈ 47 µM) | 20 (≈ 47 µM) | 35 (≈ 82.3 µM) | 40 (≈ 94 µM) | – | – | – | – |
| CCN1CCC(n2cc(-c3nnc(-c4ccccc4)c(-c4ccccc4)n3)nn2)CC1 | – | 12.5 (≈ 30.4 µM) | 12.5 (≈ 30.4 µM) | 25 (≈ 60.8 µM) | 25 (≈ 60.8 µM) | 35 (≈ 85.1 µM) | – | – | – |
| O=C(c1ccc(Cl)cc1)N1CCC(n2cc(-c3nnc(-c4ccccc4)c(-c4ccccc4)n3)nn2)CC1 | – | 15 (≈ 28.7 µM) | 12.5 (≈ 23.9 µM) | 25 (≈ 47.9 µM) | 25 (≈ 47.9 µM) | 30 (≈ 57.5 µM) | – | – | – |
| c1ccc(-c2nnc(-c3cn(C4CCNCC4)nn3)nc2-c2ccccc2)cc1 | – | 37.5 (≈ 97.8 µM) | 42.5 (≈ 111 µM) | 30 (≈ 78.2 µM) | 40 (≈ 104 µM) | 45 (≈ 117 µM) | – | – | – |
| O=C(c1ccccc1)N1CCC(n2cc(-c3nnc(-c4ccccc4)c(-c4ccccc4)n3)nn2)CC1 | – | 17.5 (≈ 35.9 µM) | 15 (≈ 30.8 µM) | 30 (≈ 61.5 µM) | 30 (≈ 61.5 µM) | 55 (≈ 113 µM) | – | – | – |
| Clc1ccc(COC(Cn2ccnc2)c2ccc(Cl)cc2Cl)c(Cl)c1 (stereo not given) [MICONAZOLE] | – | 12.5 (≈ 30 µM) | 12.5 (≈ 30 µM) | 25 (≈ 60.1 µM) | 25 (≈ 60.1 µM) | 25 (≈ 60.1 µM) | – | – | – |
| CCC(=O)N1CCC(n2cc(-c3nnc(-c4ccccc4)c(-c4ccccc4)n3)nn2)CC1 | inactive | 20 (≈ 45.5 µM) | 20 (≈ 45.5 µM) | 50 (≈ 114 µM) | 50 (≈ 114 µM) | – | – | – | – |
| CC(C)(C)OC(=O)N1CCC(n2cc(-c3nnc(-c4ccccc4)c(-c4ccccc4)n3)nn2)CC1 | – | 55 (≈ 114 µM) | – | 70 (≈ 145 µM) | – | 100 (≈ 207 µM) | inactive | inactive | – |
| CN1CCC(n2cc(-c3nnc(-c4ccccc4)c(-c4ccccc4)n3)nn2)CC1 | – | 17.5 (≈ 44 µM) | 12.5 (≈ 31.4 µM) | 25 (≈ 62.9 µM) | 30 (≈ 75.5 µM) | 25 (≈ 62.9 µM) | – | – | – |
| OC(Cn1cncn1)(Cn1cncn1)c1ccc(F)cc1F [FLUCONAZOLE] | – | 5 (≈ 16.3 µM) | 10 (≈ 32.7 µM) | 5 (≈ 16.3 µM) | 5 (≈ 16.3 µM) | 5 (≈ 16.3 µM) | – | – | – |
| CS(=O)(=O)N1CCC(n2cc(-c3nnc(-c4ccccc4)c(-c4ccccc4)n3)nn2)CC1 | inactive | 30 (≈ 65 µM) | – | 50 (≈ 108 µM) | 60 (≈ 130 µM) | – | inactive | – | – |
| CCCC(=O)N1CCC(n2cc(-c3nnc(-c4ccccc4)c(-c4ccccc4)n3)nn2)CC1 | – | 35 (≈ 77.2 µM) | 40 (≈ 88.2 µM) | 62.5 (≈ 138 µM) | 65 (≈ 143 µM) | 75 (≈ 165 µM) | – | – | – |
| c1ccc(CN2CCC(n3cc(-c4nnc(-c5ccccc5)c(-c5ccccc5)n4)nn3)CC2)cc1 | inactive | – | 95 (≈ 201 µM) | 40 (≈ 84.5 µM) | 60 (≈ 127 µM) | – | – | – | inactive |
| Cc1ccc(S(=O)(=O)N2CCC(n3cc(-c4nnc(-c5ccccc5)c(-c5ccccc5)n4)nn3)CC2)cc1 | – | 35 (≈ 65.1 µM) | 47.5 (≈ 88.3 µM) | 90 (≈ 167 µM) | 100 (≈ 186 µM) | 150 (≈ 279 µM) | – | – | – |
